Laboratory results taken from ChEMBL document CHEMBL5303300, “EUbOPEN Chemogenomics Library - Multiplex” (2023).
Where “and” joins values, the source holds several entries; their conditions need not be identical. Equal entries are not always repeated.

Test system: HEK-293T
Assay: Multiplex assay against HEK293T
Format: toxicity, cell-based
Settings: human, number of replicates 2
In short: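 Compound was added to live cells that had been stained at seeding with Hoechst33342, BioTracker Green Microtubule Cytoskeleton Dye, MitoTracker Red and Annexin V Alexa Fluor 680, and imaging followed on a CQ1 microscope at 37°C and 5% CO2. CellPathfinder machine-learning gating divided cells into Hoechst high-intensity objects or normal cells, normal cells into healthy, pyknosed or fragmented nuclei, and pyknosed cells into mitotic or apoptotic. Tubulin, mitochondrial-mass and membrane-permeability phenotypes are per cents of healthy-nucleus cells.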

[1] = 12 h, 1 µM, compound concentration 1 uM
[2] = 12 h, 10 µM, compound concentration 10 uM
[3] = 24 h, 1 µM, compound concentration 1 uM
[4] = 24 h, 10 µM, compound concentration 10 uM
[5] = 48 h, 1 µM, compound concentration 1 uM
[6] = 48 h, 10 µM, compound concentration 10 uM

## COc1ccc(F)c(F)c1C(=O)c1cnc(NC2CCN(S(C)(=O)=O)CC2)nc1N [RG-547]
[1]
  Population Apoptotic (%): 71% and 70%
  Population Fragmented Nuclei (%): 1% and 3%
  Population Healthy Nuclei (%): 86% and 87%
  Population Hoechst High Intensity Objects (%): 8%
  Population Membrane Permeable-Phenotype (%): 4%
  Population Mitochondria Different-Phenotype (%): 21% and 18%
  Population Mitotic Cells (%): 28% and 29%
  Population Normal (%): 91%
  Population Pyknosed Nuclei (%): 11% and 8%
  Population Tubulin-Different-Phenotype (%): 57% and 48%
  Total Cell Count: 469 and 554
[2]
  Population Apoptotic (%): 62% and 82%
  Population Fragmented Nuclei (%): 3% and 4%
  Population Healthy Nuclei (%): 91% and 86%
  Population Hoechst High Intensity Objects (%): 8% and 11%
  Population Membrane Permeable-Phenotype (%): 2% and 1%
  Population Mitochondria Different-Phenotype (%): 24% and 33%
  Population Mitotic Cells (%): 37% and 17%
  Population Normal (%): 91% and 88%
  Population Pyknosed Nuclei (%): 5% and 8%
  Population Tubulin-Different-Phenotype (%): 59% and 65%
  Total Cell Count: 491 and 448
[3]
  Population Apoptotic (%): 86% and 67%
  Population Fragmented Nuclei (%): 3% and 5%
  Population Healthy Nuclei (%): 90% and 87%
  Population Hoechst High Intensity Objects (%): 5% and 7%
  Population Membrane Permeable-Phenotype (%): 5% and 3%
  Population Mitochondria Different-Phenotype (%): 8% and 9%
  Population Mitotic Cells (%): 13% and 32%
  Population Normal (%): 94% and 92%
  Population Pyknosed Nuclei (%): 5% and 7%
  Population Tubulin-Different-Phenotype (%): 33% and 37%
  Total Cell Count: 670 and 592
[4]
  Population Apoptotic (%): 63% and 66%
  Population Fragmented Nuclei (%): 4% and 2%
  Population Healthy Nuclei (%): 89% and 87%
  Population Hoechst High Intensity Objects (%): 9% and 15%
  Population Membrane Permeable-Phenotype (%): 0%
  Population Mitochondria Different-Phenotype (%): 42% and 37%
  Population Mitotic Cells (%): 36% and 33%
  Population Normal (%): 90% and 84%
  Population Pyknosed Nuclei (%): 6% and 9%
  Population Tubulin-Different-Phenotype (%): 63% and 61%
  Total Cell Count: 395 and 403
[5]
  Population Apoptotic (%): 61% and 72%
  Population Fragmented Nuclei (%): 11%
  Population Healthy Nuclei (%): 86%
  Population Hoechst High Intensity Objects (%): 5%
  Population Membrane Permeable-Phenotype (%): 1% and 2%
  Population Mitochondria Different-Phenotype (%): 2% and 4%
  Population Mitotic Cells (%): 38% and 27%
  Population Normal (%): 94%
  Population Pyknosed Nuclei (%): 1%
  Population Tubulin-Different-Phenotype (%): 24% and 25%
  Total Cell Count: 841 and 644
[6]
  Population Apoptotic (%): 73% and 80%
  Population Fragmented Nuclei (%): 5%
  Population Healthy Nuclei (%): 89% and 84%
  Population Hoechst High Intensity Objects (%): 17% and 13%
  Population Membrane Permeable-Phenotype (%): 0%
  Population Mitochondria Different-Phenotype (%): 50% and 55%
  Population Mitotic Cells (%): 26% and 20%
  Population Normal (%): 82% and 86%
  Population Pyknosed Nuclei (%): 5% and 10%
  Population Tubulin-Different-Phenotype (%): 67% and 65%
  Total Cell Count: 329 and 336
